Assay outcomes: PubChem, The Scripps Research Institute Molecular Screening Center
OX1R antag-1: human HCRTR1 antagonism. O43613. CHO/OX1R cells, Fluo-8 calcium fluorescence, orexin A. inhibition, % at 5 µM. 330,000 compounds, 0.43% hits;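 active = inhibition above its plate's threshold, mean inhibition of all tested compounds on the plate plus 3 SD, cut at about 37% in these data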;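 also: 0% = orexin A challenge wells and 100% = SB-334867-A antagonist wells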
CHO parental Ca: counter-screen: ATP calcium response change in parental CHO cells; parental CHO-K1, ATP-induced calcium, Fluo-8 fluorescence; inhibition, % at 5.6 µM; 330,000 compounds, 0.63% hits; AID 463079;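 active = inhibition above that plate's mean sample inhibition plus 3 SD, cut at about 26% in these data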;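 also: 0% = ATP-challenged DMSO wells and 100% = DMSO wells without ATP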
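test system = CHO parental line | reagent = ATP stimulus | measured by = intracellular calcium via Fluo-8 no-wash fluorescent dye | control set = ATP and no-ATP DMSO wells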
GalR3 antagonist: blocks the human galanin receptor 3; O60755; HEK293 GalR3-CNG cAMP membrane potential fluorescence; galR3 body fused to GalR1 C-terminus; inhibition, % at 3 µM; 360,000 compounds, 0.44% hits; AID 651719;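 active = inhibition above the screen-wide average plus 3 SD, cut at about 13% in these data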;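 also: forskolin and galanin both at EC90 stimulate the cells; cAMP rise reported by CNG channel membrane potential dye signal; 0% = forskolin plus galanin with DMSO and 100% = forskolin alone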
Target sequence (O60755 1-299 limits assumed): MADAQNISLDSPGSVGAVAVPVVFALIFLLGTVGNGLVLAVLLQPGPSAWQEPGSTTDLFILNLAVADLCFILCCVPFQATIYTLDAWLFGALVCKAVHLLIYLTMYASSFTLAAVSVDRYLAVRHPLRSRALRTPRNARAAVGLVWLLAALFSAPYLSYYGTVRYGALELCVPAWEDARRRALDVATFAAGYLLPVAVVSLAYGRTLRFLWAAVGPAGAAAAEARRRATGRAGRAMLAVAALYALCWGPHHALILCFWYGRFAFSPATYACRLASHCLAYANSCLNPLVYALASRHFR
OX1R antag-2: antagonists of human orexin 1 receptor (OX1R); OX1R-expressing cells, FRET antagonist read-out; 330,000 compounds, 1.8% hits; AID 485270; inhibition, % at 6.6 µM; in the data active = inhibition mostly above about 38%, no sharp cut-off; inactive = mostly below about 40%;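 also: 0% = agonist challenge alone and 100% = reference antagonist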
GPR7 antagonist: human neuropeptides B/W receptor 1 antagonism | P48145 | GPR7-expressing cells, fluorescence antagonist assay | inhibition, % at 4.4 µM | AID 1861 | 290,000 compounds, 1.1% hits; in the data active = inhibition above about 16%, passing the limit was not always enough;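 also: cells stimulated with the agonist NPW; 0% = agonist with vehicle and 100% = vehicle without agonist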
Target sequence (P48145 whole entry, looked up): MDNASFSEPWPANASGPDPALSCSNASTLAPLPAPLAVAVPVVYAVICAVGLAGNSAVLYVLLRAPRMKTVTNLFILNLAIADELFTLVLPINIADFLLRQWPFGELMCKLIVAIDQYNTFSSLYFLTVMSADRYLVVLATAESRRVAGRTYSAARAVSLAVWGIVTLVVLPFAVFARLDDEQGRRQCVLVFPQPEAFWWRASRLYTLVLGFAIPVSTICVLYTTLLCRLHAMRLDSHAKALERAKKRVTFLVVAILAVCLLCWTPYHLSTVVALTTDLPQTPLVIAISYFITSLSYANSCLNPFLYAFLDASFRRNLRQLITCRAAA
The depositor's hits bear a star; . = no result given. Shown are actives, neighbours in structure and some others; about 3.1% of the full set was active somewhere.

SMILES	OX1R antag-1	CHO parental Ca	GalR3 antagonist	OX1R antag-2	GPR7 antagonist
CCCCN1C(=O)/C(=C/C=C2\SCCN2C)SC1=S	.	.	2.0	.	0.6
COc1ccc2oc(C(=O)NC3(C)CCS(=O)(=O)C3)c(C)c2c1 (stereo not given)	-10.7	-4.3	-2.7	3.2	.
CCN(CC)CCCNC(=O)CCC(=O)NNc1nc2ccccc2c2nc(C)nn12	-1.1	11.4	-0.5	7.5	-7.0
COC(=O)c1ccc(COC(=O)c2ccccc2OC)cc1	-12.6	1.0	-2.7	21.6	2.5
CCC(c1nc2ccccc2[nH]1)n1c(-c2ccc3cc[nH]c3c2)nc2ccccc21 (stereo not given)	.	.	-3.3	.	.
COCCCn1c(=N)c(C(=O)NCc2ccc3c(c2)OCO3)cc2c(=O)n3ccccc3nc21	-17.6	-11.7	-4.6	59.0*	7.0
O=C(/C=C/c1cccc(C(F)(F)F)c1)Nc1cccc(C(F)(F)F)c1	31.4	-4.8	-9.3	35.7*	-5.7
COc1ccc(OCC(=O)Nc2cccc(NC(=O)COc3ccc(OC)cc3)n2)cc1	-24.8	-13.6	-5.4	17.1	-2.3
O=C(O)CCN1C(=O)c2ccccc2C1=O	-14.8	-5.1	-1.8	8.3	17.8*
N=c1c(S(=O)(=O)c2ccccc2)cc2c(=O)n3ccccc3nc2n1CCCN1CCOCC1	-17.4	-11.7	-7.5	45.9*	-3.8
Nc1c(SCCC(=O)O)ccc2c1C(=O)c1ccccc1C2=O	5.7	11.7	-11.0	42.8*	-2.9
Oc1ccc(-c2csc(-c3cccnc3)n2)cc1O	-18.8	-17.7	7.1	9.9	13.5
COc1cc(O)c2c(=O)c(-c3ccc(O[C@@H]4O[C@H](CO)[C@@H](O)[C@H](O)[C@H]4O)cc3)coc2c1	.	.	6.9	.	-0.9
Nc1nc2c(ncn2[C@@H]2O[C@H](C(=O)NCCc3c[nH]c4ccccc34)[C@@H](O)[C@H]2O)c(=O)[nH]1	.	.	-2.9	.	.
O=C1C(Cl)=C(Nc2ccc(O)cc2)C(=O)c2ccccc21	43.9*	44.9*	-6.9	156.2*	38.3*
CN(C)c1ncc(S(=O)(=O)c2ccccc2)c(-c2ccc(Cl)cc2Cl)n1	-13.4	4.4	-3.7	53.1*	-7.7
CN=c1c([N+](=O)[O-])nn(-c2ccc3c(c2)OCCO3)n1O	-19.1	-1.7	-4.4	61.5*	-4.6
Nc1nc(NCCOCCO)nc(N2CCCCCC2)c1[N+](=O)[O-]	.	.	-10.1	.	-7.2
CCS(=O)(=O)Nc1ccc(-c2nnc(SCC(=O)OC)o2)cc1	-7.9	-11.7	-5.1	13.5	-6.1
CCN(c1ccccc1)S(=O)(=O)c1ccc(Cl)c(NC(=O)COC(=O)c2ccc(O)cc2)c1	-7.1	-10.9	1.0	23.4	-13.5
COc1ccc2cc(C(=O)/C=C/c3cc(OC)c(OC)c(OC)c3)ccc2c1	23.6	-18.6	-9.2	69.6*	13.9
CC(=O)c1cn(-c2ccc([N+](=O)[O-])cc2)c(=O)n(C)c1=O	-7.8	-7.8	-4.5	39.4*	.
Cc1nnc(N/N=C/c2cccc(OCc3ccc(Cl)c(Cl)c3)c2)n1N	-6.5	-8.7	-8.0	43.8*	-5.4
Cc1ccc(C(=O)N(CCc2ccccc2)Cc2ccccc2)cc1S(=O)(=O)N1CCOCC1	.	.	-5.6	.	.
CC1CCCC(NC(=O)c2ccc3c(c2)NC(=O)CS3)C1C (stereo not given)	-5.6	-9.3	-6.8	4.4	-4.1
SMILES	OX1R antag-1	CHO parental Ca	GalR3 antagonist	OX1R antag-2	GPR7 antagonist
CSc1ccccc1NC(=O)CN(C)Cc1ccc(Br)cc1	-38.2	-31.8	-2.9	15.8	-6.3
CCOc1ccc(-c2nn3c(-c4ccccc4)nnc3s2)cc1	-0.9	-14.1	-4.6	64.4*	-11.8
Cc1ccc(C(=O)NCCn2cc(SCC(=O)Nc3nnc(C)s3)c3ccccc32)cc1	-24.4	-14.4	.	16.8	19.3*
Cc1ccc(-c2nnn(CC(=O)N(c3ccccc3F)C(C(=O)NC3CCCC3)c3ccco3)n2)o1 (stereo not given)	9.6	-2.1	.	45.1*	-2.5
O=C(NCCc1ccccc1Cl)C1CCC(=O)N(C2CCCCCC2)C1 (stereo not given)	-33.3	-36.9	0.1	-0.7	12.1
O=c1c2oc3ccccc3c2ncn1Cc1ccc(Cl)cc1	-19.7	-19.1	0.0	17.8	-5.4
Cc1ccc(C2CC2c2n[nH]c(=S)n2-c2cccc(C)c2)cc1 (stereo not given)	-26.8	-14.7	4.3	19.8	-2.0
O=C(COC(=O)c1ccc([N+](=O)[O-])s1)NCCc1ccccc1	-9.8	-12.1	.	27.2*	.
Cc1ccc2oc(-c3cccc(NC(=O)c4ccccn4)c3)nc2c1	-42.2	-3.6	-2.9	68.0*	-19.4
COc1ccc(-c2nn(-c3ccccc3)cc2CNC[C@H]2O[C@@H](n3cnc(C(N)=O)n3)[C@H](O)[C@@H]2O)cc1	.	.	-6.7	.	.
CCOC(=O)N1CCC(N2CCN(S(=O)(=O)c3ccc([N+](=O)[O-])cc3)CC2)CC1	-9.0	9.5	-5.8	53.7*	-1.0
COc1cccc2[nH]c3c(N4CCCCC4)ncnc3c12	-25.5	-13.1	96.4*	18.3	-3.8
CCOC(=O)c1c(-c2ccc(Cl)cc2)csc1NC(=O)CNCc1ccco1	-24.5	-23.4	1.5	34.6	-2.0
CCn1c(SCC(=O)Nc2nc(-c3ccc(C)cc3)cs2)nnc1-c1ccccc1O	35.9	32.9*	-1.3	55.8	3.9
COc1cc(/C=C/C(=O)c2ccc3c(c2)OCO3)cc(Cl)c1O	48.8*	44.0*	-6.0	13.1	17.5
CCOC(=O)/C(=C\c1cccnc1)C(=O)c1cc(C(C)=O)c(Nc2ccccc2)s1	24.1	30.6	.	10.5	29.6*
O=C(OCC(=O)N1CCOCC1)c1cc(=O)[nH]c2ccccc12	-12.8	-10.8	-3.2	35.3*	.
COc1ccc(-c2csc3ncn(Cc4ccccc4)c(=O)c23)cc1	-16.6	-16.6	3.8	10.0	-19.7
O=C(Nc1cccc(Cl)c1N1CCOCC1)c1cccs1	-27.9	-21.5	-3.9	15.5	-10.2
Cc1cc(/C=C2\NC(=S)N(C)C2=O)ccc1N1CCCC1	72.1*	52.9*	3.1	25.9	-8.2
O=C(Nc1ccc(-n2cnnn2)cc1)C(c1ccccc1)c1ccccc1	-11.5	-7.8	-7.8	15.4	-8.0
O=Cc1cc(-c2ccccc2)[nH]c1-c1ccccc1	21.4	74.2*	-10.8	6.1	6.9
CNS(=O)(=O)c1cccc(C(=O)NNC(=O)c2ccc(COc3ccccc3)cc2)c1	-5.5	-9.8	2.1	3.6	-4.3
O=C1OC(CN(Cc2ccccc2)Cc2ccccc2)CN1N=Cc1ccc([N+](=O)[O-])o1 (stereo not given)	.	.	-1.9	.	.
Cc1ccc(S(=O)(=O)NC(C)(C)CSc2nnc(Nc3ccccc3)s2)cc1	49.5*	53.0*	-3.4	39.2	-0.6
CC1=NN(C(N)=S)C(=O)C1N=Nc1ccc(S(N)(=O)=O)cc1 (stereo not given)	-10.1	8.3	-8.0	16.9	-15.9
COc1cccc(C(=O)Nc2nnc(SCC(=O)Nc3ccc(NC(C)=O)cc3)s2)c1	-26.8	-19.9	0.8	33.3	-8.9
